The values below come from ChEMBL document CHEMBL1132215, “A new method for rapidly generating inhibitors of glyoxalase I inside tumor cells using S-(N-aryl-N-hydroxycarbamoyl)ethylsulfoxides” (J Med Chem, 1999).

Data set [1] in a line: Second-order rate constant for acyl-interchange reactions between glutathione and the compound. In kind it is ADME. The gist of the method: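 Cell-free reaction with glutathione in 0.1 M potassium phosphate, pH 7.5, 5% ethanol, 25 °C. Under pseudo-first-order conditions (≥10-fold glutathione excess), derived from the first-order loss of reactants followed spectrophotometrically. For the slow ester analogue, taken instead from the initial rate of product appearance (~0.1% reaction) with 15-fold glutathione excess, followed by reverse-phase HPLC.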

In data set [2] the test system is L1210. Put plainly: Concentration producing 50% growth inhibition of L1210 cells. The conditions noted are these: Mus musculus. It counts as functional. The gist of the method:
(§1)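 Murine L1210 leukemia cells (NCI tumor repository) in log phase, kept in RPMI 1640 with […], 10% heat-inactivated fetal calf serum and gentamycin (10 µg/mL), 37 °C, 5% CO2. Seeded at 5000 cells/well with at least five drug levels in triplicate. Fresh drug added every 12 h. Cell density counted by Coulter Counter after 48 h. Percentage growth taken against time-zero and no-drug counts. Values interpolated from dose-response curves; mean and SD of three experiments on different days.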

The subject of data set [3] is L1210. Put plainly: Concentration producing 100% tumor growth inhibition of L1210 cells. It counts as functional. The conditions noted are these: Mus musculus. The gist of the method: as §1
Data set [4] concerns L1210. The data set is described as follows: Concentration required to kill 50% L1210 cells. In kind it is ADME, cell-based. The conditions noted are these: mouse. The gist of the method:
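Mouse L1210 leukemia cells in log growth, RPMI 1640 with 10% heat-inactivated fetal calf serum and gentamycin (10 µg/mL), 37 °C, 5% CO2. Seeded at 5000 cells/well with at least five drug levels in triplicate. Fresh drug added every 12 h. Cell density counted by Coulter Counter after 48 h, viability by trypan blue. LC50 (50% cell killing) interpolated from dose-response curve; three experiments on different days.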

The test system of data set [5] is L1210. Put plainly: Rate constant from the plots of initial rates of disappearance of the drug inside L1210 cells versus extracellular concentration of prodrug. In kind it is functional, Mus musculus. The conditions noted are these: in the assay text read “appearance” for “disappearance”. The gist of the method: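 L1210 suspensions (~1.5 × 10^6 cells/mL) in RPMI 1640/10% heat-inactivated FCS with gentamycin, 37 °C, were given fixed prodrug levels. Aliquots taken over time were spun through silicone oil. Pellets were extracted with 70% ethanol and the glutathione conjugate was measured by C18 reverse-phase HPLC at 260 nm against standard curves. The constant is the slope of initial intracellular appearance rate versus extracellular prodrug concentration.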

In data set [1], `CC[S+]([O-])C(=O)N(C)c1ccc(Cl)cc1` (stereo unspecified) came in with a k2 of 2.33 M⁻¹ s⁻¹.
In the case of `Cl.NC(CCC(=O)NC(CSC(=O)N(O)c1ccc(Cl)cc1)C(=O)NCC(=O)OC1CCCC1)C(=O)OC1CCCC1` (stereo unspecified), it took 3.4 µM to inhibit growth in the data set with L1210 [2] by half (GI50). The TGI (in general, the concentration at which net growth stops) with L1210 [3] amounted to 5.3 µM. Moreover, the LC50 (in general, the concentration that kills 50% of the test population) in the data set with L1210 [4] came out at 8.3 µM. In addition, the Rate constant in the data set on L1210 [5] turned out to be 0.59 min⁻¹.
The corresponding values for `CCOC(=O)CNC(=O)C(CSC(=O)N(O)c1ccc(Cl)cc1)NC(=O)CCC(N)C(=O)OCC.Cl` (stereo unspecified) are 7 µM, 27 µM, 54 µM and 0.1 min⁻¹.
In data set [1], `CC[S+]([O-])C(=O)N(O)c1ccc(Cl)cc1` (stereo unspecified) had a k2 of 30.7 M⁻¹ s⁻¹. Besides, in the data set with L1210 [2], the 50% growth inhibitory concentration (GI50) (as a rule, the concentration giving 50% growth inhibition) worked out at 0.5 µM. This compound had a TGI in the data set on L1210 [3] of 3.9 µM. The LC50 with L1210 [4] was determined as 13 µM. For the same compound, the Rate constant with L1210 [5] is 1.41 min⁻¹.
The compound `CC[S+]([O-])C(=O)N(C)O` (stereo unspecified) returned a k2 in data set [1] of 9.83 M⁻¹ s⁻¹.
The same measure, in the same setting: the value for `CCSC(=O)N(O)c1ccc(Cl)cc1` was 5.83e-06 M⁻¹ s⁻¹.
